These results are taken from ChEMBL document CHEMBL4411341, “Photoactivatable Prodrug of Doxazolidine Targeting Exosomes” (J Med Chem, 2019).

Non-standard residues stand in square brackets, D forms with d. Residues, ends and D or L forms follow the SMILES beside them. *: point of attachment. X1 = COc1cc(C(C)OC(=O)N2CO[C@@H]3[C@H](C)O[C@@H](O[C@H]4C[C@](O)(C(=O)CO)Cc5c(O)c6c(c(O)c54)C(=O)c4c(OC)cccc4C6=O)C[C@@H]32)c([N+](=O)[O-])cc1OCC(=O)NCCOCCOCCOCCn1nnc2c1-c1ccccc1CN(C(=O)CCNC(=O)CCN1C(=O)CC(*)C1=O)c1ccccc1-2; X2 = COc1cc(C(C)OC(=O)N[C@H]2C[C@H](O[C@H]3C[C@](O)(C(=O)CO)Cc4c(O)c5c(c(O)c43)C(=O)c3c(OC)cccc3C5=O)O[C@@H](C)[C@H]2O)c([N+](=O)[O-])cc1OCC(=O)NCCOCCOCCOCCn1nnc2c1-c1ccccc1CN(C(=O)CCNC(=O)CCN1C(=O)CC(*)C1=O)c1ccccc1-2; Mpa = O=C(O)CCS

In general, IC50 refers to the concentration that inhibits the measured activity by half. Higher therefore signals weaker potency in that assay.

Data set [1] in a line: Binding affinity to exosomes in human MDA-MB-231 cells assessed as co-localization of compound with exosomes out side nucleus area at 1 uM after 1 to 6 hrs using Cy5-labeled peptides by Hoechst-staining based assay. The class given is ADME, subcellular, Exosome. The conditions noted are these: mda-mb-231, 1 µM. Summed up: (§1)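 Cy5-labeled L- or D-MARCKS-ED peptide (1 µM) was co-incubated with fluorescent dye-labeled exosomes on MDA-MB-231 cells for 6 h. Peptide and exosome signals were then examined by confocal microscopy, including higher-magnification 3D images, to assess co-localization relative to the nucleus.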

A short description of data set [2]: Binding affinity to exosomes in human MDA-MB-231 cells assessed as co-localization of compound with exosomes at 1 uM after 1 to 6 hrs using Cy5-labeled peptides by Hoechst-staining based assay. The data set is classed as ADME, subcellular, Exosome. The settings on record: mda-mb-231, 1 µM. The method in brief:
as §1

A short description of data set [3]: Binding affinity to exosomes in human MDA-MB-231 cells assessed as co-localization of compound with exosomes on plasma membrane at 1 uM after 1 hr using Cy5-labeled peptides by Hoechst-staining based assay. The data set is classed as ADME, Exosome. The conditions noted are these: mda-mb-231, 1 h.
Data set [4] is described as follows: Drug uptake in human MDA-MB-231 cells at 1 uM after 6 hrs by flow cytometry. The class given is ADME, cell-based. The settings on record: mda-mb-231, 6 h. The method in brief:
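MDA-MB-231 cells incubated 6 h with 1 µM compound. Uptake read by flow cytometry, with fluorescence intensity normalized to untreated cells. Three biologically independent experiments; standard deviation of mean fluorescence intensity.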
On the technique in general: In flow cytometry, cells or beads pass a laser one at a time.

In data set [5] the test system is MDA-MB-231. Description: Growth inhibition of human MDA-MB-231 cells measured after 5 days in absence of irradiation by crystal violet-staining based assay. The data set is classed as cell-based. The settings on record: MDA-MB-231, 120 h. Summed up: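 MDA-MB-231 cells given prodrug at various concentrations for 6 h in medium with 10% FBS, washed twice with PBS. Plate wrapped in aluminum foil to exclude ambient UV, no irradiation. Cells then washed, refed, and grown until untreated cells reached 80% confluency or 5 days. Cell density read by crystal violet staining; IC50 from growth inhibition curves.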

Data set [6] relates to MDA-MB-231. Description: Growth inhibition of human MDA-MB-231 cells irradiated with UV light for 15 mins followed by 15 mins incubation and measured after 5 days by crystal violet-staining based assay. The data set is classed as functional, cell-based. The conditions noted are these: MDA-MB-231, light or radiation study. The method in brief:
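MDA-MB-231 cells exposed to prodrug at various concentrations for 6 h in medium with 10% FBS, washed twice with PBS, then irradiated 15 min with UV black lamp (320-400 nm, max 350 nm, ~0.8 mW/cm2 at 12 cm). Held 15 min at room temperature, washed, refed, and grown until untreated cells reached 80% confluency or 5 days. Crystal violet read-out; IC50 from growth inhibition curves.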

In data set [7] the test system is MDA-MB-231. Briefly: Ratio of IC50 for human MDA-MB-231 cells in absence of irradiation to IC50 for human MDA-MB-231 cells in presence of irradiation.
Data set [8] can be described thus: Drug uptake in human MDA-MB-231 cells at 5 uM after 3 hrs by NucBlue live cell stain-based confocal microscopy. The data set is classed as ADME. The settings on record: mda-mb-231, 3 h. The method in brief: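 MDA-MB-231 cells exposed to 5 µM conjugate for 3 h, then imaged by confocal microscopy at 40x using anthracycline fluorescence; untreated cells imaged as reference.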

Data set [9] deals with MDA-MB-231. Briefly: Cytotoxicity against human MDA-MB-231 cells at 10 uM after 6 hrs by NucBlue live cell stain-based confocal microscopy. The conditions noted are these: mda-mb-231, 6 h.
The nature of data set [10]: Drug uptake in human MDA-MB-231 cells at 1 uM after 1 to 6 hrs using Cy5-labeled peptides by confocal microscopy. The conditions noted are these: mda-mb-231, 1 µM.
Data set [11] can be described thus: Induction of exosomes-mediated drug uptake in human […] cells at 1 uM after 6 hrs in presence of cellmask orange-labeled exosomes by tritc channel based assay. The settings on record: mda-mb-231, 6 h. The method in brief:
as §1

A short description of data set [12]: Drug uptake in human HMEC cells at 1 uM after 1 to 6 hrs using Cy5-labeled peptides by confocal microscopy.
Data set [13] is described as follows: Induction of exosomes-mediated drug uptake in human […] cells at 1 uM after 6 hrs in presence of cellmask orange-labeled exosomes by Cy5 channel-based assay. The conditions noted are these: mda-mb-231, 6 h. Summed up:
as §1

As to `CC(C)C[C@H](NC(=O)[C@H](CCCCN)NC(=O)[C@H](Cc1ccccc1)NC(=O)[C@H](CO)NC(=O)[C@H](CCCCN)NC(=O)[C@H](CCCCN)NC(=O)[C@H](Cc1ccccc1)NC(=O)[C@H](CO)NC(=O)[C@H](Cc1ccccc1)NC(=O)[C@H](CCCNC(=N)N)NC(=O)[C@H](CCCCN)NC(=O)[C@H](CCCCN)NC(=O)[C@H](CCCCN)NC(=O)[C@H](CCCCN)NC(=O)[C@@H](N)CCCCN)C(=O)N[C@@H](CO)C(=O)NCC(=O)N[C@@H](Cc1ccccc1)C(=O)N[C@@H](CO)C(=O)N[C@@H](Cc1ccccc1)C(=O)N[C@@H](CCCCN)C(=O)N[C@@H](CCCCN)C(=O)N[C@@H](CC(N)=O)C(=O)N[C@@H](CCCCN)C(=O)N[C@@H](CCCCN)C(N)=O`, the result in data set [1], in [2] and in [3] was Active.

For `COc1cc(C(C)OC(=O)N2CO[C@@H]3[C@H](C)O[C@@H](O[C@H]4C[C@](O)(C(=O)CO)Cc5c(O)c6c(c(O)c54)C(=O)c4c(OC)cccc4C6=O)C[C@@H]32)c([N+](=O)[O-])cc1OCC(=O)NCCOCCOCCOCCn1nnc2c1-c1ccccc1CN(C(=O)CCNC(=O)CCN1C(=O)CC(SCCC(=O)N[C@H](CCCCN)C(=O)N[C@H](CCCCN)C(=O)N[C@H](CCCCN)C(=O)N[C@H](CCCCN)C(=O)N[C@H](CCCCN)C(=O)N[C@H](CCCNC(=N)N)C(=O)N[C@H](Cc3ccccc3)C(=O)N[C@H](CO)C(=O)N[C@H](Cc3ccccc3)C(=O)N[C@H](CCCCN)C(=O)N[C@H](CCCCN)C(=O)N[C@H](CO)C(=O)N[C@H](Cc3ccccc3)C(=O)N[C@H](CCCCN)C(=O)N[C@H](CC(C)C)C(=O)N[C@H](CO)C(=O)NCC(=O)N[C@H](Cc3ccccc3)C(=O)N[C@H](CO)C(=O)N[C@H](Cc3ccccc3)C(=O)N[C@H](CCCCN)C(=O)N[C@H](CCCCN)C(=O)N[C@H](CC(N)=O)C(=O)N[C@H](CCCCN)C(=O)N[C@H](CCCCN)C(N)=O)C1=O)c1ccccc1-2` (stereo partly specified), the Drug uptake result in [4] and in data set [8] was “Active” in each case. Moreover, the figures for the IC50 with MDA-MB-231 [5] and in the data set with MDA-MB-231 [6] were 2000 nM and 42 nM, respectively. Also, in the data set on MDA-MB-231 [7], the “Ratio IC50” value came to 130. In the data set with MDA-MB-231 [9], the Activity result is “Toxic”.

As to `COc1cc(C(C)OC(=O)N2CO[C@@H]3[C@H](C)O[C@@H](O[C@H]4C[C@](O)(C(=O)CO)Cc5c(O)c6c(c(O)c54)C(=O)c4c(OC)cccc4C6=O)C[C@@H]32)c([N+](=O)[O-])cc1OCC(=O)NCCOCCOCCOCCn1nnc2c1-c1ccccc1CN(C(=O)CCNC(=O)CCN1C(=O)CC(SCCC(=O)N[C@@H](CCCCN)C(=O)N[C@@H](CCCCN)C(=O)N[C@@H](CCCCN)C(=O)N[C@@H](CCCCN)C(=O)N[C@@H](CCCCN)C(=O)N[C@@H](CCCNC(=N)N)C(=O)N[C@@H](Cc3ccccc3)C(=O)N[C@@H](CO)C(=O)N[C@@H](Cc3ccccc3)C(=O)N[C@@H](CCCCN)C(=O)N[C@@H](CCCCN)C(=O)N[C@@H](CO)C(=O)N[C@@H](Cc3ccccc3)C(=O)N[C@@H](CCCCN)C(=O)N[C@@H](CC(C)C)C(=O)N[C@@H](CO)C(=O)NCC(=O)N[C@@H](Cc3ccccc3)C(=O)N[C@@H](CO)C(=O)N[C@@H](Cc3ccccc3)C(=O)N[C@@H](CCCCN)C(=O)N[C@@H](CCCCN)C(=O)N[C@@H](CC(N)=O)C(=O)N[C@@H](CCCCN)C(=O)N[C@@H](CCCCN)C(N)=O)C1=O)c1ccccc1-2` (stereo partly specified), the Drug uptake result in [4] and in data set [8] was “Active” each time. The results for the IC50 in the data set with MDA-MB-231 [5] and in the data set with MDA-MB-231 [6] were 2500 nM and 15 nM, respectively. The “Ratio IC50” value in the data set with MDA-MB-231 [7] was 170. In addition, the Activity result with MDA-MB-231 [9] was “Toxic”.

For `CC(C)C[C@@H](NC(=O)[C@@H](CCCCN)NC(=O)[C@@H](Cc1ccccc1)NC(=O)[C@@H](CO)NC(=O)[C@@H](CCCCN)NC(=O)[C@@H](CCCCN)NC(=O)[C@@H](Cc1ccccc1)NC(=O)[C@@H](CO)NC(=O)[C@@H](Cc1ccccc1)NC(=O)[C@@H](CCCNC(=N)N)NC(=O)[C@@H](CCCCN)NC(=O)[C@@H](CCCCN)NC(=O)[C@@H](CCCCN)NC(=O)[C@@H](CCCCN)NC(=O)[C@H](N)CCCCN)C(=O)N[C@H](CO)C(=O)NCC(=O)N[C@H](Cc1ccccc1)C(=O)N[C@H](CO)C(=O)N[C@H](Cc1ccccc1)C(=O)N[C@H](CCCCN)C(=O)N[C@H](CCCCN)C(=O)N[C@H](CC(N)=O)C(=O)N[C@H](CCCCN)C(=O)N[C@H](CCCCN)C(N)=O`, the Drug uptake entry in [10], in data set [11], in data set [12] and in data set [13] was “Active” each time. For the same compound, the outcome in data set [1], in data set [2] and in data set [3] was Active.

Consider `CC[C@H](C)[C@H](NC(=O)[C@H](CCCCN)NC(=O)[C@H](CC(=O)O)NC(=O)[C@H](Cc1ccc(O)cc1)NC(=O)[C@H](CC(=O)O)NC(=O)CNC(=O)CNC(=O)CCSC1CC(=O)N(CCC(=O)NCCC(=O)N2Cc3ccccc3-c3c(nnn3CCOCCOCCOCCNC(=O)COc3cc([N+](=O)[O-])c(C(C)OC(=O)N4CO[C@@H]5[C@H](C)O[C@@H](O[C@H]6C[C@](O)(C(=O)CO)Cc7c(O)c8c(c(O)c76)C(=O)c6c(OC)cccc6C8=O)C[C@@H]54)cc3OC)-c3ccccc32)C1=O)C(=O)NCC(=O)N[C@@H](CCCCN)C(=O)N[C@@H](CC(N)=O)C(=O)N[C@@H](CC(=O)O)C(=O)N[C@@H](C)C(N)=O` (stereo partly specified) ([Mpa](X1)GGDYDKIGKNDA-NH2), for which the Drug uptake entry in data set [4] is “Not Active”. Moreover, the IC50 is 11000 nM in the data set with MDA-MB-231 [5] and 1300 nM in the data set with MDA-MB-231 [6]. Moreover, the Ratio IC50 with MDA-MB-231 [7] was found to be 8.5.

Regarding `COc1cc(C(C)OC(=O)N[C@H]2C[C@H](O[C@H]3C[C@](O)(C(=O)CO)Cc4c(O)c5c(c(O)c43)C(=O)c3c(OC)cccc3C5=O)O[C@@H](C)[C@H]2O)c([N+](=O)[O-])cc1OCC(=O)NCCOCCOCCOCCn1nnc2c1-c1ccccc1CN(C(=O)CCNC(=O)CCN1C(=O)CC(SCCC(=O)N[C@@H](CCCCN)C(=O)N[C@@H](CCCCN)C(=O)N[C@@H](CCCCN)C(=O)N[C@@H](CCCCN)C(=O)N[C@@H](CCCCN)C(=O)N[C@@H](CCCNC(=N)N)C(=O)N[C@@H](Cc3ccccc3)C(=O)N[C@@H](CO)C(=O)N[C@@H](Cc3ccccc3)C(=O)N[C@@H](CCCCN)C(=O)N[C@@H](CCCCN)C(=O)N[C@@H](CO)C(=O)N[C@@H](Cc3ccccc3)C(=O)N[C@@H](CCCCN)C(=O)N[C@@H](CC(C)C)C(=O)N[C@@H](CO)C(=O)NCC(=O)N[C@@H](Cc3ccccc3)C(=O)N[C@@H](CO)C(=O)N[C@@H](Cc3ccccc3)C(=O)N[C@@H](CCCCN)C(=O)N[C@@H](CCCCN)C(=O)N[C@@H](CC(N)=O)C(=O)N[C@@H](CCCCN)C(=O)N[C@@H](CCCCN)C(N)=O)C1=O)c1ccccc1-2` (stereo partly specified) ([Mpa](X2)KKKKKRFSFKKSFKLSGFSFKKNKK-NH2), the Drug uptake entry in data set [4] is reported as “Active”. In addition, the IC50 stood at 6500 nM with MDA-MB-231 [5] and 1200 nM in the data set with MDA-MB-231 [6]. The Ratio IC50 in the data set with MDA-MB-231 [7] stood at 5.4.

For the compound H-DDDDDRASADDSADLSGASADDDDD-OH, the Drug uptake entry in data set [10] and in [12] was “Not Active” throughout.

H-GGDYDKIGKNDA-OH: the Drug uptake entry in [10] and in [12] was “Not Active” each time.

As for H-KKKGKKNSSKKFFFFSKFKLSRKKK-NH2, the Drug uptake result in data set [10] and in data set [12] was “Active” each time.
